Assay results as given in ChEMBL document CHEMBL1938255, “Novel 1-hydroxypiperazine-2,6-diones as new leads in the inhibition of metalloproteinases” (J Med Chem, 2011).
pIC50: −log10 of the molar value.

Assays:
Interstitial collagenase = biological target: T1, Interstitial collagenase (Homo sapiens, UniProt P03956); assay: Inhibition of MMP1 using Mca-Lys-Pro-Leu-Gly-Leu-Dap(Dnp)-Ala-Arg-NH2 as substrate preincubated for 4 hrs measured every 15 secs for 20 mins by fluorescence analysis
T1 sequence (P03956 whole entry): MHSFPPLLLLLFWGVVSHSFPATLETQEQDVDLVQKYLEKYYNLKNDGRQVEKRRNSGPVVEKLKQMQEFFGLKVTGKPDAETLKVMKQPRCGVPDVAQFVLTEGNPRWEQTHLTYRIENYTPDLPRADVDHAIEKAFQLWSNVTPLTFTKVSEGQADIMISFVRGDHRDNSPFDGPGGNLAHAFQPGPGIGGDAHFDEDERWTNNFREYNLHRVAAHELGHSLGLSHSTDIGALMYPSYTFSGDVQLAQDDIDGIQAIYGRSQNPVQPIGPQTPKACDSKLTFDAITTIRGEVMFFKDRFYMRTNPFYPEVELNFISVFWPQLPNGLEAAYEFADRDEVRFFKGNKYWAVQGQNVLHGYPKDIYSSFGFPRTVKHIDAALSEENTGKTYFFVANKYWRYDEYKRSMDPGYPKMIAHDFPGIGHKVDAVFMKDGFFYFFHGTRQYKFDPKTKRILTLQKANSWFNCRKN
Summary of the method: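 Pro-MMP1 activated with 2 mM APMA, 2 h, 37 °C. Enzyme at 2.0 nM final was preincubated 4 h at 25 °C with inhibitor at seven concentrations in Tris 50 mM pH 7.5, NaCl 150 mM, CaCl2 10 mM, Brij 35 0.05%, DMSO 1%. Substrate was 2 μM final, read ex 325/em 395 nm every 15 s for 20 min. IC50 from Vi/Vo = 1/(1+[I]/IC50); mean of three experiments.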

[1] = biological target: 72 kDa type IV collagenase (Homo sapiens, UniProt P08253); assay: Inhibition of human recombinant MMP2 using Mca-Lys-Pro-Leu-Gly-Leu-Dap(Dnp)-Ala-Arg-NH2 as substrate preincubated for 4 hrs measured every 15 secs for 20 mins by fluorescence analysis
Sequence of 72 kDa type IV collagenase (P08253 whole entry): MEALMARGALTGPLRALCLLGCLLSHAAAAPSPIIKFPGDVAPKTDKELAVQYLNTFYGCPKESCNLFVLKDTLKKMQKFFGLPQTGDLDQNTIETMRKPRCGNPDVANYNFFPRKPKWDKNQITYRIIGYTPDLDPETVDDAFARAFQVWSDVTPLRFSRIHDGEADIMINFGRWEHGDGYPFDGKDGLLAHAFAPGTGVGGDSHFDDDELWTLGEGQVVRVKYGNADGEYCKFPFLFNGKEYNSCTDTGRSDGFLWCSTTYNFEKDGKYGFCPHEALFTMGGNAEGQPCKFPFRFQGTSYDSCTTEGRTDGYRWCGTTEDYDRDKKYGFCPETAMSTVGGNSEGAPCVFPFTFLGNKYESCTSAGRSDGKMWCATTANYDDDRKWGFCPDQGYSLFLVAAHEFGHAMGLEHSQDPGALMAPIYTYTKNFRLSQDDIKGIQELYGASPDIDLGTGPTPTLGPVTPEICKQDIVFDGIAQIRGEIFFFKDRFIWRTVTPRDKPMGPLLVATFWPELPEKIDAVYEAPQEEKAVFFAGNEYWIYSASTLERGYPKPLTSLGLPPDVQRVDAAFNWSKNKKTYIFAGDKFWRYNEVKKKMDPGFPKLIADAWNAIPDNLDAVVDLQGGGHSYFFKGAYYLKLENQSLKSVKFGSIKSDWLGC
Summary of the method: (§1)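 The proenzymes were activated with 2 mM APMA for 1 h at 37 °C. Final enzyme was 0.5 nM for MMP2 and 1.5 nM for MMP8. Each was incubated 4 h at 25 °C with seven inhibitor concentrations in pH 7.5 Tris/NaCl/CaCl2/Brij 35/1% DMSO buffer. With 2 μM substrate, fluorescence (325/395 nm) was read every 15 s for 20 min. IC50 came from fractional initial velocity; mean of three independent runs.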

Stromelysin-1 = Stromelysin-1 (Homo sapiens, UniProt P08254); assay: Inhibition of MMP3 using Mca-Arg-Pro-Lys-Pro-Val-Glu-Nva-Trp-Arg-Lys(Dnp)-NH2 as substrate preincubated for 4 hrs measured every 15 secs for 20 mins by fluorescence analysis
Sequence of Stromelysin-1 (P08254 whole entry): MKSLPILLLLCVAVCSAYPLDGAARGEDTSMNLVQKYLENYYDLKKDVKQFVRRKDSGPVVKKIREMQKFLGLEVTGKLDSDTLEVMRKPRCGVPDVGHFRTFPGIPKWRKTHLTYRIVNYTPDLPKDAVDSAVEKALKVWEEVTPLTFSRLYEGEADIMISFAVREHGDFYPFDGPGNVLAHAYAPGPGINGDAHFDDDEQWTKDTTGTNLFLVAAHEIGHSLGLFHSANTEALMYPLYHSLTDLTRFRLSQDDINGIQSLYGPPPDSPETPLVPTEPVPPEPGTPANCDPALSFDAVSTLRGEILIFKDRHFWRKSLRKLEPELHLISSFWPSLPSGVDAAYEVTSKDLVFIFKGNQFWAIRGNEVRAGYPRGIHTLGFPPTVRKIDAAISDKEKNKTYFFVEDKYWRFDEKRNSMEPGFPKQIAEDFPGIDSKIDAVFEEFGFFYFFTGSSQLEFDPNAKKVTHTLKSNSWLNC
Summary of the method: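 Pro-MMP3 activated with trypsin 5 μg/mL, 30 min, 37 °C, then soybean trypsin inhibitor 62 μg/mL. Enzyme at 5 nM final was incubated 4 h at 25 °C with seven inhibitor concentrations in Tris 50 mM pH 7.5, NaCl 150 mM, CaCl2 10 mM, Brij 35 0.05%, DMSO 1%.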

Neutrophil collagenase = Neutrophil collagenase (Homo sapiens, UniProt P22894); assay: Inhibition of human recombinant MMP8 using Mca-Lys-Pro-Leu-Gly-Leu-Dap(Dnp)-Ala-Arg-NH2 as substrate preincubated for 4 hrs measured every 15 secs for 20 mins by fluorescence analysis; summary of the method: as §1
Sequence of Neutrophil collagenase (P22894 whole entry): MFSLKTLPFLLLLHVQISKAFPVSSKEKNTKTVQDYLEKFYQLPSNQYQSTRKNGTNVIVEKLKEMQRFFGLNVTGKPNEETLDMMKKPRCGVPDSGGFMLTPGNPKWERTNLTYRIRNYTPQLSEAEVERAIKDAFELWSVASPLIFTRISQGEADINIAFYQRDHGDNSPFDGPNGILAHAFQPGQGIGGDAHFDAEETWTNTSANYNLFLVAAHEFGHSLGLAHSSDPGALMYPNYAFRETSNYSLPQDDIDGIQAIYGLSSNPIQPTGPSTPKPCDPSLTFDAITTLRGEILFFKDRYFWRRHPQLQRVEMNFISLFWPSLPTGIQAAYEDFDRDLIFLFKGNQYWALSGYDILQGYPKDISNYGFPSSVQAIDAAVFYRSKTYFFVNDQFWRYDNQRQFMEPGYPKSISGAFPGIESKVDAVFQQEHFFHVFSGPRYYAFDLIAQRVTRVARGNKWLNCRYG

[2] = biological target: Matrix metalloproteinase-9 (Homo sapiens, UniProt P14780); assay: Inhibition of human recombinant MMP9 using Mca-Lys-Pro-Leu-Gly-Leu-Dap(Dnp)-Ala-Arg-NH2 as substrate preincubated for 4 hrs measured every 15 secs for 20 mins by fluorescence analysis
Sequence of Matrix metalloproteinase-9 (P14780 whole entry): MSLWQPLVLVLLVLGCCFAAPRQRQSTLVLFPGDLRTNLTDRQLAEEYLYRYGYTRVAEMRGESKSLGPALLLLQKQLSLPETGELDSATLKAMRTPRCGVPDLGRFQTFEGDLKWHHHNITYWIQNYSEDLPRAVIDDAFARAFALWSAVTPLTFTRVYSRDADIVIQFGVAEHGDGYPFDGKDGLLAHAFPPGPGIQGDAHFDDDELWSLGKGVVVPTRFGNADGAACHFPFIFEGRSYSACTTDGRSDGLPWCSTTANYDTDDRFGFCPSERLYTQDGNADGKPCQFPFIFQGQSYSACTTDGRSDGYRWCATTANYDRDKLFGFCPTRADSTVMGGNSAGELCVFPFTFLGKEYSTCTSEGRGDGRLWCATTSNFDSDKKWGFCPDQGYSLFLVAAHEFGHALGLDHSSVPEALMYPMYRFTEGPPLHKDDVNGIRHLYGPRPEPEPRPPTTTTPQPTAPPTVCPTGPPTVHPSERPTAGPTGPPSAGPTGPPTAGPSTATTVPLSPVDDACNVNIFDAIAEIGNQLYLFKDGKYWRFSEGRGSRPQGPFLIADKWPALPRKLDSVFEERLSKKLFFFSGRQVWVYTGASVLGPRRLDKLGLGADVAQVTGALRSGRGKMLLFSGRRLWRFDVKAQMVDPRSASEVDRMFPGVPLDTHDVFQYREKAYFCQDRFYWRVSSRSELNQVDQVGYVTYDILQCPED
Summary of the method: (§2)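 APMA activation at 1 mM, 1 h, 37 °C. Final enzyme was 0.3 nM for MMP13 and 1.3 nM for MMP9. Enzyme and inhibitor (seven concentrations) were incubated 4 h at 25 °C in Tris 50 mM pH 7.5 buffer with 150 mM NaCl, 10 mM CaCl2, 0.05% Brij 35, 1% DMSO. Substrate 2 μM final, ex 325/em 395 nm, every 15 s over 20 min. IC50 via Vi/Vo = 1/(1+[I]/IC50); three experiments averaged.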

[3] = biological target: Macrophage metalloelastase (Homo sapiens, UniProt P39900); assay: Inhibition of MMP12 using Mca-Lys-Pro-Leu-Gly-Leu-Dap(Dnp)-Ala-Arg-NH2 as substrate preincubated for 4 hrs measured every 15 secs for 20 mins by fluorescence analysis
Sequence of Macrophage metalloelastase (P39900 whole entry): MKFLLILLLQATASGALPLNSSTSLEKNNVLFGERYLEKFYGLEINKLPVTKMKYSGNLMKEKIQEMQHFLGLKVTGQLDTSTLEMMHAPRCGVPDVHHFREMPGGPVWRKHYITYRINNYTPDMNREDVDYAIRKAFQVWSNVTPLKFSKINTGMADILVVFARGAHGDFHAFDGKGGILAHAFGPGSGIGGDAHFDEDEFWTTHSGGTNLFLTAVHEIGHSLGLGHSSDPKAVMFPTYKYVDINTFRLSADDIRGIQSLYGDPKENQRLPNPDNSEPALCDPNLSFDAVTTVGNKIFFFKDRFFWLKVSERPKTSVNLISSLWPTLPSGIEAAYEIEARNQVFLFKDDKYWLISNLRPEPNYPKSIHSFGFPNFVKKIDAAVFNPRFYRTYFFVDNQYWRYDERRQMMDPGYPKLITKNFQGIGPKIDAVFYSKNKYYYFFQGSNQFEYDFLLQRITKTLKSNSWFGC
Summary of the method: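 Pro-MMP12 was autoactivated for 30 h at 37 °C in assay buffer (Tris 50 mM pH 7.5, NaCl 150 mM, CaCl2 10 mM, Brij 35 0.05%, DMSO 1%). Enzyme at 1.0 nM final was incubated 4 h at 25 °C with seven inhibitor concentrations. Substrate 2 μM final, fluorescence ex 325/em 395 nm every 15 s for 20 min. IC50 via initial-velocity equation; mean of three experiments.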

Collagenase 3 = Collagenase 3 (Homo sapiens, UniProt P45452); assay: Inhibition of MMP13 using Mca-Lys-Pro-Leu-Gly-Leu-Dap(Dnp)-Ala-Arg-NH2 as substrate preincubated for 4 hrs measured every 15 secs for 20 mins by fluorescence analysis; summary of the method: as §2
[4] = biological target: Matrix metalloproteinase-14 (Homo sapiens, UniProt P50281); assay: Inhibition of human recombinant MMP14 using Mca-Lys-Pro-Leu-Gly-Leu-Dap(Dnp)-Ala-Arg-NH2 as substrate preincubated for 4 hrs measured every 15 secs for 20 mins by fluorescence analysis
Summary of the method: (§3)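 Catalytic domains of MMP14 (1.0 nM final) and MMP16 (15 nM), and TACE (7.5 nM), were incubated 4 h at 25 °C with seven inhibitor concentrations. Buffer was Tris 50 mM pH 7.5, NaCl 150 mM, CaCl2 10 mM, Brij 35 0.05%, DMSO 1%. Substrate 2 μM final; hydrolysis read at 325/395 nm every 15 s for 20 min. IC50 from Vi/Vo = 1/(1+[I]/IC50); mean of three experiments.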

[5] = biological target: Matrix metalloproteinase-16 (Homo sapiens, UniProt P51512); assay: Inhibition of human recombinant MMP16 using Mca-Lys-Pro-Leu-Gly-Leu-Dap(Dnp)-Ala-Arg-NH2 as substrate preincubated for 4 hrs measured every 15 secs for 20 mins by fluorescence analysis; summary of the method: as §3
Sequence of Matrix metalloproteinase-16 (P51512 whole entry, the tested form may be a part): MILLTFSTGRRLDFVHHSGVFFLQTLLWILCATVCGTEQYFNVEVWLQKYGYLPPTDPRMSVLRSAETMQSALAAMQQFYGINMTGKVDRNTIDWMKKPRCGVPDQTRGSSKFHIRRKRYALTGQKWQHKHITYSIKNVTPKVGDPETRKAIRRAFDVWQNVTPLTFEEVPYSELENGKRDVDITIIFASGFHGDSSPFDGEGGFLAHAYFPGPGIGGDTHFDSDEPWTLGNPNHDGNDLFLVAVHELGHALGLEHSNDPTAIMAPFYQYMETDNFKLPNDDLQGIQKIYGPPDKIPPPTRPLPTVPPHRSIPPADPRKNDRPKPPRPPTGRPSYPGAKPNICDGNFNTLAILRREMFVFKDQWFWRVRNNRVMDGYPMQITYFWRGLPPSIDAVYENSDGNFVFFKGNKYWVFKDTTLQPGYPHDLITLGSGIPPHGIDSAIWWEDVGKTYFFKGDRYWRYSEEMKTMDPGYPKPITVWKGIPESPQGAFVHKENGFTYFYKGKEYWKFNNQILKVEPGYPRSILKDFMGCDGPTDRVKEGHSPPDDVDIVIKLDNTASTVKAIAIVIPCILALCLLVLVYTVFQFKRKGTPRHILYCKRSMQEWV

[6] = biological target: Disintegrin and metalloproteinase domain-containing protein 17 (Homo sapiens, UniProt P78536); assay: Inhibition of TACE using Mca-Lys-Pro-Leu-Gly-Leu-Dap(Dnp)-Ala-Arg-NH2 as substrate preincubated for 4 hrs measured every 15 secs for 20 mins by fluorescence analysis; summary of the method: as §3
Sequence of Disintegrin and metalloproteinase domain-containing protein 17 (P78536 whole entry, the tested form may be a part): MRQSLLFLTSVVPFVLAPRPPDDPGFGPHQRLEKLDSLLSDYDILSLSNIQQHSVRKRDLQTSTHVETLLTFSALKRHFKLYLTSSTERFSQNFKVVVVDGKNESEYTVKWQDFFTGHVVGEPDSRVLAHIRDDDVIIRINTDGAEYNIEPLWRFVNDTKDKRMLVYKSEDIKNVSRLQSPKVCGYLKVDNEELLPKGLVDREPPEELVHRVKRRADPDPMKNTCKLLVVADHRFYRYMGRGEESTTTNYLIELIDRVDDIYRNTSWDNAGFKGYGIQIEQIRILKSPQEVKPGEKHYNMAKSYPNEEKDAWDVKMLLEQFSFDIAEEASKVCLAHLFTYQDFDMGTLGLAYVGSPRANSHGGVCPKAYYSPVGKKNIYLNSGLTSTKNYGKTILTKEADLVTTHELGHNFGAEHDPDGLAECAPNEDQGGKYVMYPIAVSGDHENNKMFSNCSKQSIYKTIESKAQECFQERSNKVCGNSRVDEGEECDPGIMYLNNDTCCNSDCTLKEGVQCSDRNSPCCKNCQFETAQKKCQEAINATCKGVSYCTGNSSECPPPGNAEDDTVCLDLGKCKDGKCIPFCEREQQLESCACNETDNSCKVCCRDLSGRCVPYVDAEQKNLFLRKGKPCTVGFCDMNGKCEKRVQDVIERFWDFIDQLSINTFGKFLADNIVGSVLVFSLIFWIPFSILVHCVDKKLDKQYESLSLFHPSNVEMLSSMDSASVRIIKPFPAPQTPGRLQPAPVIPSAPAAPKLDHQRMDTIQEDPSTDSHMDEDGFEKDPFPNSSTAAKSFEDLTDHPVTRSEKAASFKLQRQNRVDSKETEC

Matrilysin = biological target: T2, Matrilysin (Homo sapiens, UniProt P09237); assay: Inhibition of MMP7 using Mca-Lys-Pro-Leu-Gly-Leu-Dap(Dnp)-Ala-Arg-NH2 as substrate preincubated for 4 hrs measured every 15 secs for 20 mins by fluorescence analysis
T2 sequence (P09237 whole entry): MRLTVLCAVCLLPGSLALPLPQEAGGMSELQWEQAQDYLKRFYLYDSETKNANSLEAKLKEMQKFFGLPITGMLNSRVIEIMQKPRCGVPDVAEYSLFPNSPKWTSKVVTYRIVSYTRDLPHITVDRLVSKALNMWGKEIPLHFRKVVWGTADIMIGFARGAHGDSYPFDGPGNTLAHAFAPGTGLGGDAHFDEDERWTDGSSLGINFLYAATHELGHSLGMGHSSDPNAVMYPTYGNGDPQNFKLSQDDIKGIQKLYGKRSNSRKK
Summary of the method: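 Pro-MMP7 activated with 3.3 mM APMA, 2 h, 37 °C, then used at 1.3 nM final. Enzyme was preincubated with seven inhibitor concentrations for 4 h at 25 °C in pH 7.5 Tris buffer with NaCl, CaCl2, Brij 35 and 1% DMSO. Fluorogenic substrate 2 μM final; fluorescence (325/395 nm) recorded every 15 s for 20 min. IC50 from initial-velocity ratio; mean of three experiments.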

[7] = Stability in D2O assessed as compound decomposition at pD 2 after 24 hrs by NMR spectroscopy; assay type: physicochemical; conditions: pH 2, read-out: Drug metabolism
[8] = Stability in D2O assessed as compound decomposition at pD 2 after 48 hrs by NMR spectroscopy; assay type: physicochemical; conditions: pH 2, read-out: Drug metabolism
[9] = Stability in D2O assessed as compound decomposition at pD 2 after 5 days by NMR spectroscopy; assay type: physicochemical; conditions: pH 2, read-out: Drug metabolism
[10] = Stability in D2O assessed as compound decomposition at pD 2 after 10 days by NMR spectroscopy; assay type: physicochemical; conditions: pH 2, read-out: Drug metabolism
[11] = Stability in D2O assessed as compound decomposition at pD 7 after 24 hrs by NMR spectroscopy; assay type: physicochemical; conditions: pH 7, read-out: Drug metabolism
[12] = Stability in D2O assessed as compound decomposition at pD 7 after 3 days by NMR spectroscopy; assay type: physicochemical; conditions: pH 7, read-out: Drug metabolism
[13] = Stability in D2O assessed as compound decomposition at pD 7 after 5 days by NMR spectroscopy; assay type: physicochemical; conditions: pH 7, read-out: Drug metabolism
[14] = Stability in D2O assessed as compound decomposition at pD 7 after 20 days by NMR spectroscopy; assay type: physicochemical; conditions: pH 7, read-out: Drug metabolism

SMILES | pIC50 (Interstitial collagenase) | pIC50 [1] | pIC50 (Stromelysin-1) | pIC50 (Neutrophil collagenase) | pIC50 [2] | pIC50 [3] | pIC50 (Collagenase 3) | pIC50 [4] | pIC50 [5] | pIC50 [6] | pIC50 (Matrilysin) | degraded at 24 h [7] [%] | degraded at 48 h [8] [%] | degraded at 120 h [9] [%] | degraded at 240 h [10] [%] | degraded at 24 h [11] [%] | degraded at 72 h [12] [%] | degraded at 120 h [13] [%] | degraded at 480 h [14] [%]
CC(C)[C@@H]1C(=O)N(O)C(=O)CN1S(=O)(=O)c1ccc(Oc2ccccc2)cc1 | 5.80 | 7.52 | 6.66 | 7.68 | 7.52 | 7.64 | 8.02 | 7.08 | 7.41 | 5.00 |  |  |  |  |  |  |  |  | 
CC(C)[C@@H]1C(=O)N(O)C(=O)CN1S(=O)(=O)c1ccc(-c2ccccc2)cc1 | 5.89 | 6.62 | 5.41 | 7.17 | 6.18 | 7.72 | 7.28 | 5.41 | 5.66 | 4.80 |  |  |  |  |  |  |  |  | 
COc1ccc(S(=O)(=O)N(Cc2cccnc2)[C@@H](C(=O)NO)C(C)C)cc1 [CGS-27023A] |  |  |  |  |  |  |  |  |  |  | 6.42 |  |  |  |  |  |  |  | 

More lines, in order of rising pIC50 (Stromelysin-1), values ahead:

pIC50 (Interstitial collagenase) | pIC50 [1] | pIC50 (Stromelysin-1) | pIC50 (Neutrophil collagenase) | pIC50 [2] | pIC50 [3] | pIC50 (Collagenase 3) | pIC50 [4] | pIC50 [5] | pIC50 [6] | pIC50 (Matrilysin) | degraded at 24 h [7] [%] | degraded at 48 h [8] [%] | degraded at 120 h [9] [%] | degraded at 240 h [10] [%] | degraded at 24 h [11] [%] | degraded at 72 h [12] [%] | degraded at 120 h [13] [%] | degraded at 480 h [14] [%] | SMILES
5.31 | 5.92 | 5.47 | 6.52 | 6.16 | 7.18 | 6.52 | 5.66 | 5.96 | 4.48 | 4.41 | < 1 | 2 | 5 | 8 | < 1 | 3 | 6 | 7 | COc1ccc(S(=O)(=O)N2CC(=O)N(O)C(=O)[C@H]2C(C)C)cc1
 |  | 8.17 |  |  |  |  |  |  |  |  |  |  |  |  |  |  |  |  | CC(C)[C@H](C(=O)NO)N(CC(=O)O)S(=O)(=O)c1ccc(Oc2ccccc2)cc1
